Measured values reported in ChEMBL document CHEMBL1909581, “Growth inhibition of human lung cancer cells via down-regulation of epidermal growth factor receptor signaling by yuanhuadine, a daphnane diterpene from Daphne genkwa” (J Nat Prod, 2011).
Active and inactive are the calls of the source. No cut-off for these calls is given here.

Key:
[1] = system: A549; experiment: Cell cycle arrest in human A549 cells assessed as accumulation at G2/M phase at 100 nM after 48 hrs by propidium iodide staining-based flow cytometric analysis (reference value: 18.9 %); assay type: functional
[2] = system: PC-3; experiment: Antiproliferative activity against human PC3 cells after 3 days by SRB assay; assay type: functional, cell-based; conditions: PC-3, 72 h
Summary of the method: (§1)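 Cells seeded at 5 × 10^4 cells/mL and exposed to a range of concentrations for 3 days. Fixed with 10% TCA, then SRB stain read. Growth expressed as % of solvent-treated control. IC50 obtained by nonlinear regression of percent survival versus concentration.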

[3] = system: A549; experiment: Cell cycle arrest in human A549 cells assessed as accumulation at G0/G1 phase at 100 nM after 24 hrs by propidium iodide staining-based flow cytometric analysis (reference value: 49.6 %); assay type: functional
[4] = system: NCI-H292; experiment: Antiproliferative activity against human NCI-H292 cells after 3 days by SRB assay; assay type: functional, cell-based; conditions: NCI-H292, 72 h
[5] = target: Serine/threonine-protein kinase mTOR (Homo sapiens) (UniProt P42345); experiment: Inhibition of MTOR phosphorylation in human A549 cells at 20 nM after 24 to 48 hrs by Western blot analysis; assay type: cell-based
Summary of the method: (§2)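 A549 cells (RPMI 1640, 10% FBS, 37 °C, 5% CO2) exposed to the compound at various concentrations for 24 or 48 h. Lysates run on 6–15% SDS-PAGE, transferred to PVDF, probed with primary antibodies overnight at 4 °C, and detected by ECL. Blots shown are representative of three independent experiments.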

[6] = target: Hepatocyte growth factor receptor (Homo sapiens) (UniProt P08581); experiment: Inhibition of c-Met phosphorylation at Tyr1230/1234/1235 in HGF-stimulated human A549 cells pretreated at 5 to 100 nM for 2 hrs by Western blot analysis; assay type: cell-based
Summary of the method: (§3)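 A549 cells pretreated for 2 h with the compound at 5, 20 or 100 nM, then stimulated with HGF (50 ng/mL) for 10 min. c-Met and its downstream signalling proteins read by Western blot (SDS-PAGE, PVDF transfer, ECL detection).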

[7] = target: Epidermal growth factor receptor (Homo sapiens) (UniProt P00533); experiment: Inhibition of EGFR-mediated Akt phosphorylation in EGF-stimulated human A549 cells pretreated at 20 nM by Western blot analysis; assay type: cell-based
Summary of the method: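 A549 cells serum-starved 24 h, pretreated with 20 nM compound for 2 h, then stimulated with EGF (10 ng/mL) for 10 min. Levels of EGFR, Akt and ERK read by Western blot.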

[8] = target: Serine/threonine-protein kinase mTOR (Homo sapiens) (UniProt P42345); experiment: Inhibition of MTOR-mediated 4EBP1 phosphorylation in human A549 cells at 20 nM after 24 to 48 hrs by Western blot analysis; assay type: cell-based; summary of the method: as §2
[9] = system: A549; experiment: Antitumor activity against human A549 cells xenografted in BALB/c mouse assessed as inhibition of tumor growth at 0.5 mg/kg, po once daily for 14 days measured for 27 days relative to control; assay type: functional; conditions: read-out: GI
Summary of the method: (§4)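 Female nu/nu nude mice given 3 × 10^6 A549 cells sc into the right flank, in 200 μL medium. At ~100 mm3, randomized into groups of five. Dosed orally once daily for 14 days in 100 μL ethanol–Tween 80–water (1:1:98), vehicle as control. Tumor volume measured by caliper every 2–3 days; body weight monitored.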

[10] = system: A549; experiment: Cell cycle arrest in human A549 cells assessed as accumulation at G2/M phase at 20 nM after 48 hrs by propidium iodide staining-based flow cytometric analysis (reference value: 18.9 %); assay type: functional
[11] = target: Hepatocyte growth factor receptor (Homo sapiens) (UniProt P08581); experiment: Inhibition of c-Met phosphorylation at Tyr1003 in HGF-stimulated human A549 cells pretreated at 5 to 100 nM for 2 hrs by Western blot analysis; assay type: cell-based; summary of the method: as §3
[12] = system: A549; experiment: Cell cycle arrest in human A549 cells assessed as accumulation at G2/M phase at 5 nM after 48 hrs by propidium iodide staining-based flow cytometric analysis (reference value: 18.9 %); assay type: functional
[13] = system: A549; experiment: Upregulation of p21 expression in human A549 cells at G1 phase at 5 to 100 nM after 24 to 48 hrs by Western blot analysis; assay type: functional, cell-based; summary of the method: as §2
[14] = target: Epidermal growth factor receptor (Homo sapiens) (UniProt P00533); experiment: Inhibition of EGFR phosphorylation in […]-stimulated human A549 cells pretreated at 20 nM by Western blot analysis; assay type: cell-based
Summary of the method: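 A549 cells serum-starved 24 h, pretreated with 20 nM for 2 h, then stimulated with EGF (10 ng/mL) for 10 min. EGFR, Akt and ERK phosphorylation and levels assessed by Western blot.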

[15] = target: Hepatocyte growth factor receptor (Homo sapiens) (UniProt P08581); experiment: Inhibition of c-Met-mediated FAK phosphorylation in HGF-stimulated human A549 cells pretreated at 5 to 100 nM by Western blot analysis; assay type: cell-based; summary of the method: as §3
[16] = system: A549; experiment: Cell cycle arrest in human A549 cells assessed as accumulation at Sub-G1 phase at 100 nM after 24 hrs by propidium iodide staining-based flow cytometric analysis (reference value: 0.2 %); assay type: functional
[17] = system: SNU-638; experiment: Antiproliferative activity against human SNU638 cells after 3 days by SRB assay; assay type: functional, cell-based; conditions: SNU-638, 72 h; summary of the method: as §1
[18] = system: SW480; experiment: Antiproliferative activity against human SW480 cells after 3 days by SRB assay; assay type: functional, cell-based; conditions: SW480, 72 h; summary of the method: as §1
[19] = system: A549; experiment: Cell cycle arrest in human A549 cells assessed as accumulation at G0/G1 phase at 20 nM after 24 hrs by propidium iodide staining-based flow cytometric analysis (reference value: 49.6 %); assay type: functional
[20] = system: A549; experiment: Downregulation of CDC2 expression in human A549 cells at G2/M phase at 5 to 100 nM after 24 to 48 hrs by Western blot analysis; assay type: functional, cell-based
Summary of the method: (§5)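 A549 cells treated with a range of concentrations for 24 or 48 h. Lysates run on 6–15% SDS-PAGE and blotted to PVDF, blocked in 5% milk/PBST. Primary antibodies overnight at 4 °C, secondary 2 h at room temperature, ECL detection. Representative of three independent experiments.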

[21] = system: A549; experiment: Cell cycle arrest in human A549 cells assessed as accumulation at G2/M phase at 100 nM after 24 hrs by propidium iodide staining-based flow cytometric analysis (reference value: 18.9 %); assay type: functional
[22] = system: MRC5; experiment: Antiproliferative activity against human MRC5 cells after 3 days by SRB assay; assay type: cell-based; conditions: mrc5, 72 h; summary of the method: as §1
[23] = system: A549; experiment: Antitumor activity against human A549 cells xenografted in BALB/c mouse assessed as inhibition of tumor growth at 0.2 mg/kg, po once daily for 14 days measured for 27 days relative to control; assay type: functional, organism-based; parameters: dose 0.2 mg/kg; summary of the method: as §4
[24] = system: HCT-116; experiment: Antiproliferative activity against human HCT116 cells after 3 days by SRB assay; assay type: functional, cell-based; conditions: HCT-116, 72 h; summary of the method: as §1
[25] = system: A549; experiment: Downregulation of cyclin B1 expression in human A549 cells at G2/M phase at 5 to 100 nM after 24 to 48 hrs by Western blot analysis; assay type: functional, cell-based; summary of the method: as §5
[26] = system: A549; experiment: Cell cycle arrest in human A549 cells assessed as accumulation at S phase at 5 nM after 48 hrs by propidium iodide staining-based flow cytometric analysis (reference value: 31.6 %); assay type: functional
[27] = system: A549; experiment: Cell cycle arrest in human A549 cells assessed as accumulation at S phase at 5 nM after 24 hrs by propidium iodide staining-based flow cytometric analysis (reference value: 31.6 %); assay type: functional
[28] = Antiproliferative activity against human H1299 cells after 3 days by SRB assay; assay type: functional, cell-based; conditions: NCI-H1299, 72 h; summary of the method: as §1

Sequence of Hepatocyte growth factor receptor (Homo sapiens) (P08581 whole entry): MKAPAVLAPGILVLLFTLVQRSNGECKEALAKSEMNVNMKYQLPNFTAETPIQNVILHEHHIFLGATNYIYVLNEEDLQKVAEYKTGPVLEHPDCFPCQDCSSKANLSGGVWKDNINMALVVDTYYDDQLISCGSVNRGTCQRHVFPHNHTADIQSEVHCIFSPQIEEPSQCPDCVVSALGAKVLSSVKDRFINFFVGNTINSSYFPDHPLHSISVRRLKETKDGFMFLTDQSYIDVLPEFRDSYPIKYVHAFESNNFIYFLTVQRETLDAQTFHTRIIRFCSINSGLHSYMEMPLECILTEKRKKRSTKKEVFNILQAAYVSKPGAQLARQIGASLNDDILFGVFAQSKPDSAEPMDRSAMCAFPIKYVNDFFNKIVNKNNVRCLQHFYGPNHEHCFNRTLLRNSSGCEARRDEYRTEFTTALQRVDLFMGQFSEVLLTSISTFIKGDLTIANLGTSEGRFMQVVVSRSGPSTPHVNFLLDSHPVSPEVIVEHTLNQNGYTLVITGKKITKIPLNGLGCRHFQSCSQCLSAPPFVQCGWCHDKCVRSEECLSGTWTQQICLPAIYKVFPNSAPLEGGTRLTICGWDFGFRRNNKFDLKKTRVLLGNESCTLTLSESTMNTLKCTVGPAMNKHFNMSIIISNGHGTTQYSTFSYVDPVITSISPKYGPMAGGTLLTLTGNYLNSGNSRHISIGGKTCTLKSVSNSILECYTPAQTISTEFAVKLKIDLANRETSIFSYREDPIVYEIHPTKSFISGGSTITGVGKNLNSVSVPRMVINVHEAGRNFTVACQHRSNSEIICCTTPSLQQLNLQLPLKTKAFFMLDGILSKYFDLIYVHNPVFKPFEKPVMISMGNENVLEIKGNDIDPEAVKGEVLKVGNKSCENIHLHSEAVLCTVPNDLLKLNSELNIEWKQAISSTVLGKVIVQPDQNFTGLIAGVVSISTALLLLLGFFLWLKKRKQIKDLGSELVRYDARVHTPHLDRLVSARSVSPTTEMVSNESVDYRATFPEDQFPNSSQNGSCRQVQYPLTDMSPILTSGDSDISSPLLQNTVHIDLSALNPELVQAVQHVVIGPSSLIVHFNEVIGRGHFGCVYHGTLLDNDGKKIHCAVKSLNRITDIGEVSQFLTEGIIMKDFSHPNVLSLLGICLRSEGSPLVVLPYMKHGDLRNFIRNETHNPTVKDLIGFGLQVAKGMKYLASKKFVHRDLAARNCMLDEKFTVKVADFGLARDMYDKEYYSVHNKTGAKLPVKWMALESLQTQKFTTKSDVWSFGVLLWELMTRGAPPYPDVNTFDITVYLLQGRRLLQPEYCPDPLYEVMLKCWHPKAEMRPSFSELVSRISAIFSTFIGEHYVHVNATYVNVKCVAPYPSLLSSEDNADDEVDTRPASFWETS
Sequence of Epidermal growth factor receptor (Homo sapiens) (P00533 whole entry): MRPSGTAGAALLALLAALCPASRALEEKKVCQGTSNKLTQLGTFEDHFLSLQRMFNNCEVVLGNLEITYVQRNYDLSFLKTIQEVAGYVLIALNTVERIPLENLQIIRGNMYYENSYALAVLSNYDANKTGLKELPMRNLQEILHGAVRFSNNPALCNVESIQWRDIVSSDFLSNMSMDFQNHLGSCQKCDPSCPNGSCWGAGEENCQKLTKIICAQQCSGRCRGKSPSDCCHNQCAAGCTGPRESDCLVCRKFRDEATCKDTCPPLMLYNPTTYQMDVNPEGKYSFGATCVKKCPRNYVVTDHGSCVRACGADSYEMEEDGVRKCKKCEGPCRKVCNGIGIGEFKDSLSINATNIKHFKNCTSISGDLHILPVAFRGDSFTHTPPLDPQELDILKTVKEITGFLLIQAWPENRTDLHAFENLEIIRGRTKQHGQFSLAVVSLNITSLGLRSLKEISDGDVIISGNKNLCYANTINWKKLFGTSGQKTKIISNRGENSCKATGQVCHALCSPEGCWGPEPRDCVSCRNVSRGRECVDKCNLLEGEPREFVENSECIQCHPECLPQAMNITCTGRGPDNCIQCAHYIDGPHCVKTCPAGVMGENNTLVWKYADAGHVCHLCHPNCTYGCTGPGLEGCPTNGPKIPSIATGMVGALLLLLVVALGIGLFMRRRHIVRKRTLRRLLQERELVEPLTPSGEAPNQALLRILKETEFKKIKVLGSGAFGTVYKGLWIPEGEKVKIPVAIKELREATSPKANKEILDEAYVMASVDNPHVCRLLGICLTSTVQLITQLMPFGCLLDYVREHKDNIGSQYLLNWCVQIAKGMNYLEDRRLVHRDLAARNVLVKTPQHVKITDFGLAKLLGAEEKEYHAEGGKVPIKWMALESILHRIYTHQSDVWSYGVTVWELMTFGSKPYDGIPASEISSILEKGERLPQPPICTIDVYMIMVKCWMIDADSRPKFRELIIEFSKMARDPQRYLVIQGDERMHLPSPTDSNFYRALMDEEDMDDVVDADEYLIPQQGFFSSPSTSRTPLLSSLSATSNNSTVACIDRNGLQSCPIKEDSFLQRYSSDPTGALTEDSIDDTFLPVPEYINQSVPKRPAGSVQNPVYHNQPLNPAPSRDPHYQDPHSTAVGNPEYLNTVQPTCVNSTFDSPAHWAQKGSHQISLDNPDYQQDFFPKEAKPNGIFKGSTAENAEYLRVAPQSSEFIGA

## C=C(C)[C@@]12O[C@@]3(/C=C/C=C/CCCCC)O[C@@H]1[C@@H]1[C@@H]4O[C@]4(CO)[C@@H](O)[C@]4(O)C(=O)C(C)=C[C@H]4[C@@]1(O3)[C@H](C)[C@H]2OC(C)=O [YUANHUADINE]
[1]
  Activity: 26.3%
[2]
  IC50: 7.4 µM
[3]
  Activity: 65.3%
[4]
  IC50: < 1 pM
[5]
  inhibition: Active
[6]
  inhibition: Active
[7]
  inhibition: Active
[8]
  inhibition: Active
[9]
  inhibition in vivo at 0.5 mg/kg: 50%
[10]
  Activity: 22.2%
[11]
  inhibition: Active
[12]
  Activity: 25.1%
[13]
  Activity: Active
[14]
  inhibition: Active
[15]
  inhibition: Active
[16]
  Activity: 0.3%
[17]
  IC50: > 20 µM
[18]
  IC50: 11.8 µM
[19]
  Activity: 68.2%
[20]
  Activity: Active
[21]
  Activity: 28%
[22]
  growth inhibition (GI): Non-toxic
[23]
  growth inhibition (GI): Active
[24]
  IC50: 10.2 µM
[25]
  Activity: Active
[26]
  Activity: 12%
[27]
  Activity: 5.5%
[28]
  IC50: 5.6 µM
